CHT inh: human CHT choline transport inhibition. CHT-expressing cells, membrane potential dye, choline response; stronger effect = lower value. hit rate 0.86% among 310,000. B-score at 10 µM;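 active = B-score over 3 SD under the library average, and starting fluorescence ratio not unusually high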;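 note: choline stimulus applied at its EC90 after an EC20 pre-addition; B-score computed on integrated fluorescence ratio after choline addition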
NR2E3 ag-1: human photoreceptor-specific nuclear receptor agonism; Q9Y5X4; CHO-S Gal4-NCOR/VP16-NR2E3 two-hybrid, luciferase; inhibition of corepressor binding, % at 3.98 µM; hit rate 0.35% among 360,000;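 active = inhibition above the mean of all tested compounds plus 3 SD, cut at about 70% in these data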;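 note: higher means lower luciferase signal from less NR2E3 corepressor binding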
NR2E3 ag-2: NR2E3 (human) agonism | GST-NR2E3/biotin-RetCOR TR-FRET, 1536-well | inhibition of corepressor binding, % at 4.78 µM | AID 2300 | hit rate 0.12% among 320,000;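 active = percent inhibition above the cutoff of mean plus 3 SD of all tested compounds, set per screening campaign, cut at about 20% in these data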
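Assay system: NR2E3–RetCOR corepressor complex. Quantity: 1.35 nM GST-NR2E3. Buffer or medium: pH 7.5 Tris-based buffer. Reagent: biotinylated RetCOR corepressor at 7 nM final. Schedule: 5 h at 4 °C. Detection: TR-FRET, emission read at 617 and 671 nm. Replicates: one well per compound, singlicate testing.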
GalR3 antagonist: antagonists of human GalR3; O60755; hit rate 0.44% among 360,000; inhibition, % at 3 µM; AID 651719; HEK293 GalR3-CNG cAMP membrane potential fluorescence; galR3 body fused to GalR1 C-terminus;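 active = inhibition above the screen-wide average plus 3 SD, cut at about 13% in these data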;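 note: forskolin and galanin both at EC90 stimulate the cells; cAMP rise reported by CNG channel membrane potential dye signal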
Target sequence (O60755 1-299 limits assumed): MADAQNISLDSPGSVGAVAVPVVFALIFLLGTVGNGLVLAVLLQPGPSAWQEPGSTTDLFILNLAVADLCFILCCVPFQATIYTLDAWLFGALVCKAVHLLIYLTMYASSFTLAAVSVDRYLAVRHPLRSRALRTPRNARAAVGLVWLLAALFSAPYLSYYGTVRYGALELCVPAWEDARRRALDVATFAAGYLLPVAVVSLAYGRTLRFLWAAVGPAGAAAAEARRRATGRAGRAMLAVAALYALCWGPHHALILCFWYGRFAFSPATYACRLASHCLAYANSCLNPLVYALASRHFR
CHT PAM: human CHT allosteric activation. hit rate 0.49% among 310,000. B-score at 10 µM. Q9GZV3. CHT-expressing cells, membrane potential dye, choline EC20; stronger effect = higher value; LV-AA mutant CHT in HEK293 cells;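 active = initial fluorescence not abnormally high and integrated response B-score, plate-corrected, over 3 SD above library mean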
NR2F2 inh: blocks human COUP-TFII nuclear receptor; HEK293T NGFI-A luciferase reporter, luminescence; inhibition, % at 8.6 µM; hit rate 0.7% among 370,000; AID 686940;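 active = inhibition above a per-plate cutoff, mean inhibition of test wells between control levels plus 3 SD, cut at about 38% in these data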;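 note: cells cotransfected with COUP-TFII expression vector driving the NGFI-A reporter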
Target sequence (P24468 whole entry, looked up): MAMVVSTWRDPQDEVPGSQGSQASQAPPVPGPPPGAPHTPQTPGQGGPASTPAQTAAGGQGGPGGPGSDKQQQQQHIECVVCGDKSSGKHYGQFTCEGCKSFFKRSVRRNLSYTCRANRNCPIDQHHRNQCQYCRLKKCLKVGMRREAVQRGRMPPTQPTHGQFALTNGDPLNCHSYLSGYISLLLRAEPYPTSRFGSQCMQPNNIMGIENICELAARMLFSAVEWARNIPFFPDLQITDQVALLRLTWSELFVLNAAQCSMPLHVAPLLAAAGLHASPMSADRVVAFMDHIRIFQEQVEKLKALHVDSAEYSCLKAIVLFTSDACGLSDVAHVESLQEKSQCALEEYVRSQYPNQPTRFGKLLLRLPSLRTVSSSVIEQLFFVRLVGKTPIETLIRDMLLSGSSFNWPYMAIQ
CHT activ conf: human CHT activation, confirmatory screen | activation, % at 10 µM | CHT-expressing cells, membrane potential dye fluorescence (FDSS); % of choline EC20–EC90 response window; HEK293 expressing CHT LV-AA mutant; choline added at its EC20 | shares compounds with CHT PAM | AID 504833 | hit rate 91% among 2,500;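 active = primary screen active, with duplicate mean activation above negative control mean plus 3 SD, cut at about 11% in these data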
HEK293 MP dye: activity in parental HEK293 cells lacking CHT; shares compounds with CHT PAM; membrane potential dye fluorescence (FDSS); measured after EC20 choline addition; ratio readout change at 10 µM, hits read low; hit rate 62% among 2,500; AID 623908;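 active = duplicate-averaged ratio beyond 3 SD from buffer wells, up or down, though filed actives are nearly all decreases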
Each line names hits and unclear results; the compound was inactive in the other large screens (follow-up assays come after a bar, where shown). The list is not random: actives were taken first. Their share in the collection is about 2.3%.

CC(C)C(=O)N1CCN(c2ccccc2NC(=O)c2ccc(C#N)cc2F)CC1	CHT PAM 7.66 | CHT activ conf 54.4 | HEK293 MP dye inactive
CCCCCN1C2=NCCN2c2ccccc21	none | CHT activ conf 34 | HEK293 MP dye -31
OCCCNc1ncnc2sc3c(c12)CCN(Cc1ccccc1)C3	CHT PAM 6.2 | CHT activ conf 49 | HEK293 MP dye -53
Cc1cccc(Cn2c(Cc3ccccc3)nc3ccccc32)c1	CHT PAM 9.8 | CHT activ conf inactive | HEK293 MP dye inactive
O=C1NC(=S)S/C1=C\c1coc2ccc(O)cc2c1=O	none
O=C(Nc1ccccc1C(F)(F)F)OCCN1C(=O)CCC12CCC(c1ccccc1)CC2 (stereo not given)	none (no result: CHT inh, NR2E3 ag-1, NR2E3 ag-2, GalR3 antagonist, CHT PAM)
CC(=O)OC(C(=O)NC1CCCCC1)c1ccc(C)cc1 (stereo not given)	none
COc1ccccc1Cn1c(C)nc2ccccc21	none
Cc1ccc(-c2cc(C(=O)NN=Cc3ccc(-c4ccccc4)cc3)[nH]n2)cc1	none (no result: CHT inh, NR2E3 ag-1, NR2E3 ag-2, GalR3 antagonist, CHT PAM)
CCOC(=O)CNC(=O)CSc1cc(C)nc2ccc(OC)cc12	none | CHT activ conf 44.4 | HEK293 MP dye -42.3
COc1cccc2c(=O)c3c(cnn3C)n(C)c12	CHT PAM 10 | CHT activ conf 51 | HEK293 MP dye -55
COc1ccccc1-n1cnc2cc(NCc3ccccc3O)ccc21	none
CC(C)CSc1nsc(N)n1	none | CHT activ conf 27 | HEK293 MP dye inactive
Nc1ncnc2c1nc(N1CCCCC1)n2[C@@H]1O[C@H](CO)[C@@H](O)[C@H]1O	none (no result: CHT inh, CHT PAM)
CCOC(=O)c1sc(NC(=O)CCN2CC(C)OC(C)C2)c(C(=O)OCC)c1C (stereo not given)	none (no result: NR2E3 ag-1, GalR3 antagonist, NR2F2 inh)
COc1ccc2nc(C)cc(SCC(=O)N3CCCCC3)c2c1	none | CHT activ conf 31.8 | HEK293 MP dye -45.2
O=C(CN1CCN(c2nc(-c3ccccc3)cs2)CC1)Nc1ccc(Cl)cc1	none (no result: CHT inh, NR2E3 ag-1, NR2E3 ag-2, GalR3 antagonist, CHT PAM)
CCCCCCCCN1C(=O)[C@@H](CC(=O)NCc2cccs2)C[C@@]2(C(=O)OC)C1=C[C@H](C(C)C)O[C@@H]2C1CC1	none (no result: CHT inh, NR2E3 ag-1, NR2E3 ag-2, GalR3 antagonist, CHT PAM)
Cc1ccc(-n2c(SCC(=O)N/N=C/C=C\c3ccccc3[N+](=O)[O-])nnc2-c2ccccc2)cc1	none (no result: CHT inh, NR2E3 ag-1, NR2E3 ag-2, GalR3 antagonist, CHT PAM)
COc1cccc(C(=O)Nc2cc(C(=O)NCc3ccc(C)cc3)ccc2N2CCC3(CC2)CC(c2ccccc2)=NO3)c1	none
COCCNC(=O)c1c(N)n(/N=C/c2cccs2)c2nc3ccccc3nc12	none | CHT activ conf 28.0 | HEK293 MP dye inactive
COc1ccc2c3c(cccc13)C(=O)N(O)C2=O	none | CHT activ conf 41 | HEK293 MP dye -30
CC[n+]1c(/C=C/Nc2ccccc2)oc2ccccc21	none | CHT activ conf 41.4 | HEK293 MP dye -35
COCCn1nnnc1C(c1ccccn1)N1CCN(c2cc(Cl)ccc2C)CC1 (stereo not given)	CHT PAM 7.9 | CHT activ conf 15 | HEK293 MP dye inactive
CC1=NN(c2nc3ccccc3[nH]2)C(=O)/C1=C/N(C)C	none (no result: GalR3 antagonist, NR2F2 inh) | CHT activ conf 46.2 | HEK293 MP dye -32.9
Cn1c(/C=N/n2cnnc2)nc2ccccc21	CHT PAM 6.55 | CHT activ conf 59.8 | HEK293 MP dye -48.3
CCOc1ccc(S(=O)(=O)N2CCOCC2)cc1[N+](=O)[O-]	none
O=C(Nc1ccc(S(=O)(=O)Nc2nccs2)cc1)c1nn(-c2ccc(F)cc2)ccc1=O	CHT PAM 6.3 | CHT activ conf 37 | HEK293 MP dye -36
CCCCCCn1c(CN2CCN(CCO)CC2)nc2c1c(=O)n(C)c(=O)n2C	CHT PAM 8.1 (no result: GalR3 antagonist) | CHT activ conf 60 | HEK293 MP dye -56
COc1ccc(OC)c2c(C)cc(N3CCCN(C)CC3)nc12	CHT PAM 8 | CHT activ conf 46 | HEK293 MP dye -74
COc1cc2c(cc1OC)-c1cc(OCc3cccnc3)nc(=O)n1CC2	none (no result: CHT inh, NR2E3 ag-2, CHT PAM)
CCN(CC)CCCNC(=O)CCC(=O)Nc1ccc2nc(N3CCCCC3)cc(C)c2c1	none
Cc1[nH]ccc(=O)c1OCc1ccccc1	none
CCn1c(C(=O)NCCCc2ccccc2)cc2sccc21	CHT PAM 6.6 | CHT activ conf 25 | HEK293 MP dye inactive
CCCCN(CC)CCNC(=S)Nc1ccc2nc(N3CCN(C)CC3)cc(C)c2c1	none | CHT activ conf 35 | HEK293 MP dye inactive
COc1ccc(C(=O)CNC2=NCCC2)cc1	CHT PAM 8.18 | CHT activ conf 57.1 | HEK293 MP dye -46.8
COC(=O)CCCC1=CC2=C(c3ccccc3)C(=O)C(C)(OC(=O)C3CCCC3)C(=O)C2=CN1Cc1ccco1 (stereo not given)	CHT PAM 9.08 | CHT activ conf 47.3 | HEK293 MP dye inactive
COc1ccc(CNC(=S)OC2CCC23CCC(c2ccccc2)CC3)cc1 (stereo not given)	none (no result: CHT inh, NR2E3 ag-1, NR2E3 ag-2, GalR3 antagonist, CHT PAM)
C=CCN1C(=O)[C@@H](CC(=O)NCCCN2CCCC2=O)[C@]2(C(=O)OCC)CCCCC/C=C/12	none (no result: CHT inh, NR2E3 ag-1, NR2E3 ag-2, GalR3 antagonist, CHT PAM)
COc1cc(/C=N/NC(N)=S)ccc1OCC(=O)N1CCOCC1	none
CCOC(=O)C1CCCCN1C(=O)[C@@H]1CC=C[C@@H]2CCN(c3ccccc3)C(=O)[C@@H]21 (stereo not given in full)	none (no result: CHT inh, NR2E3 ag-1, NR2E3 ag-2, GalR3 antagonist, CHT PAM)
COc1cccc(CN2CCC(N(CCc3ccccc3)Cc3ccccc3)CC2)c1OC	CHT PAM 10 | CHT activ conf 34 | HEK293 MP dye inactive
Cc1ccc(/C=N\NC(=O)CN2CCN(S(=O)(=O)c3ccc(Br)cc3)CC2)s1	none (no result: CHT inh, NR2E3 ag-1, NR2E3 ag-2, GalR3 antagonist, CHT PAM)
Cc1ccccc1OCC(O)CNC1CCC(NCC(O)COc2ccccc2C)CC1 (stereo not given)	none | CHT activ conf 21 | HEK293 MP dye inactive
Cc1nn2c(NCc3cccnc3)c3c(nc2c1-c1ccccc1)CCC3	none
Nc1[nH]n2c(=O)c3c(nc2c1N=Nc1ccc(Cl)cc1)CCCC3	none
O=C(Nc1ccc(F)c(Cl)c1)c1cc(C2CCCCN2C(=O)c2ccc(Cl)cc2)on1 (stereo not given)	none (no result: CHT inh, NR2E3 ag-2, CHT PAM)
CCC(=O)OCCNc1cc(SCCC(=O)OC)c2nonc2c1[N+](=O)[O-]	none
CC1COc2c(N3CCN(C)CC3)c(F)cc3c(=O)c(C(=O)O)cn1c23 (stereo not given)	CHT PAM 8.7 | CHT activ conf 44 | HEK293 MP dye -44
